ChEMBL document CHEMBL1121766, “Chemical modification of aminoglycosides. 3. Synthesis of 2"-deoxykanamycins from neamine” (1981)
≈ marks a conversion by molar mass, not a printed value.

Tests used:
Escherichia coli = experiment: Compound was tested in vitro for antibacterial activity against Escherichia coli UC 45; assay type: functional
Method in brief: (§1)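 MIC by microplate broth dilution: serial twofold dilutions of antibiotic in brain-heart infusion broth, each well inoculated with standardized cell suspension to ~10^5 viable cells per mL of drug-supplemented medium. Incubated 37 °C for 20 h; MIC read as lowest concentration inhibiting visible growth.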

Pseudomonas aeruginosa [1] = experiment: Compound was tested in vitro for antibacterial activity against Pseudomonas aeruginosa UC 3680; assay type: functional; method in brief: as §1
Pseudomonas aeruginosa [2] = experiment: Compound was tested in vitro for antibacterial activity against Pseudomonas aeruginosa UC 3682; assay type: functional; method in brief: as §1
Pseudomonas aeruginosa [3] = experiment: Compound was tested in vitro for antibacterial activity against Pseudomonas aeruginosa UC 3679; assay type: functional; method in brief: as §1
Streptococcus pyogenes = experiment: Compound was tested in vitro for antibacterial activity against Streptococcus pyogenes UC 152; assay type: functional; method in brief: as §1
Proteus vulgaris = experiment: Compound was tested in vitro for antibacterial activity against Proteus vulgaris UC 93; assay type: functional; method in brief: as §1
Pseudomonas aeruginosa [4] = experiment: Compound was tested in vitro for antibacterial activity against Pseudomonas aeruginosa UC 3681; assay type: functional; method in brief: as §1
Salmonella typhi = experiment: Compound was tested in vitro for antibacterial activity against Salmonella typhi UC 215; assay type: functional, Salmonella enterica subsp. enterica serovar Typhi; conditions: Salmonella enterica
Method in brief: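 Microplate broth dilution: serial twofold antibiotic dilutions in brain-heart infusion broth, inoculated with a standardized cell suspension to a final ~10^5 viable cells per mL. Incubated 37 °C for 20 h. MIC read as the lowest concentration that inhibited visible growth.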

Proteus mirabilis = experiment: Compound was tested in vitro for antibacterial activity against Proteus mirabilis UC 6671; assay type: functional; method in brief: as §1
Pseudomonas aeruginosa [5] = experiment: Compound was tested in vitro for antibacterial activity against Pseudomonas aeruginosa UC 6436; assay type: functional; method in brief: as §1
Pseudomonas aeruginosa [6] = experiment: Compound was tested in vitro for antibacterial activity against Pseudomonas aeruginosa UC 95; assay type: functional; method in brief: as §1
Staphylococcus aureus = experiment: Compound was tested in vitro for antibacterial activity against Staphylococcus aureus UC76; assay type: functional; method in brief: as §1
Streptococcus pneumoniae = experiment: Compound was tested in vitro for antibacterial activity against Streptococcus pneumoniae UC 41; assay type: functional; method in brief: as §1
Serratia marcescens = experiment: Compound was tested in vitro for antibacterial activity against Serratia marcescens UC 131; assay type: functional; method in brief: as §1
Pseudomonas aeruginosa [7] = experiment: Compound was tested in vitro for antibacterial activity against Pseudomonas aeruginosa UC 3683; assay type: functional; method in brief: as §1
[8] = Compound was tested in vitro for antibacterial activity against Salmonella schottmuelleri UC 126; assay type: functional; method in brief: as §1
Enterococcus faecalis = experiment: Compound was tested in vitro for antibacterial activity against Streptococcus faecalis UC 694; assay type: functional; method in brief: as §1
Klebsiella pneumoniae = experiment: Compound was tested in vitro for antibacterial activity against Klebsiella pneumoniae UC 58; assay type: functional; method in brief: as §1

NCC1CCC(N)C(OC2C(N)CC(N)C(OC3CC(N)C(O)C(CO)O3)C2O)O1 (stereo not drawn)
MIC (Escherichia coli): 62.5 µg/mL (≈ 144 µM)
MIC (Pseudomonas aeruginosa [1]): 7.8 µg/mL (≈ 17.9 µM)
MIC (Pseudomonas aeruginosa [2]): 15.6 µg/mL (≈ 35.8 µM)
MIC (Pseudomonas aeruginosa [3]): 7.8 µg/mL (≈ 17.9 µM)
MIC (Streptococcus pyogenes): 7.8 µg/mL (≈ 17.9 µM)
MIC (Proteus vulgaris): 31.2 µg/mL (≈ 71.6 µM)
MIC (Pseudomonas aeruginosa [4]): 15.6 µg/mL (≈ 35.8 µM)
MIC (Salmonella typhi): 15.6 µg/mL (≈ 35.8 µM)
MIC (Proteus mirabilis): 62.5 µg/mL (≈ 144 µM)
MIC (Pseudomonas aeruginosa [5]): > 125 µg/mL
MIC (Pseudomonas aeruginosa [6]): 7.8 µg/mL (≈ 17.9 µM)
MIC (Pseudomonas aeruginosa [6]; Pseudomonas aeruginosa, read-out: MIC): 15.6 µg/mL (≈ 35.8 µM)
MIC (Staphylococcus aureus): < 1 µg/mL
MIC (Streptococcus pneumoniae): 250 µg/mL (≈ 574 µM)
MIC (Serratia marcescens): 15.6 µg/mL (≈ 35.8 µM)
MIC (Pseudomonas aeruginosa [7]): 7.8 µg/mL (≈ 17.9 µM)
MIC [8]: 15.6 µg/mL (≈ 35.8 µM)
MIC (Enterococcus faecalis): 250 µg/mL (≈ 574 µM)
MIC (Klebsiella pneumoniae): 3.9 µg/mL (≈ 8.95 µM)

NCC1OC(OC2C(N)CC(N)C(OC3CC(N)C(O)C(CO)O3)C2O)C(N)C(O)C1O (stereo not drawn)
MIC (Escherichia coli): 31.2 µg/mL (≈ 66.7 µM)
MIC (Streptococcus pyogenes): 15.6 µg/mL (≈ 33.4 µM)
MIC (Proteus mirabilis): 62.5 µg/mL (≈ 134 µM)
MIC (Staphylococcus aureus): 3.9 µg/mL (≈ 8.34 µM)
MIC (Streptococcus pneumoniae): 500 µg/mL (≈ 1070 µM)
MIC (Serratia marcescens): 31.2 µg/mL (≈ 66.7 µM)
MIC [8]: 15.6 µg/mL (≈ 33.4 µM)
MIC (Enterococcus faecalis): 1000 µg/mL (≈ 2140 µM)
MIC (Klebsiella pneumoniae): 3.9 µg/mL (≈ 8.34 µM)
